In ChEMBL document CHEMBL1153485, “Synthesis and biological evaluation of novel 1-(4-methoxyphenethyl)-1H-benzimidazole-5-carboxylic acid derivatives and their precursors as antileukemic agents” (Bioorg Med Chem Lett, 2009):
pIC50: −log10 of the molar value. Active and inactive are the calls of the source. The calls are words filed in the database; no cut-off is given here.

Tests used:
Assay type in all cases: functional, cell-based
K562 [1] = assay: Cytotoxicity against human K562 cells
Outline: (§1)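 K562 and CEM cells; IC50 values calculated from both trypan blue counting and MTT assays.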

CCRF-CEM [2] = assay: Cytotoxicity against human CEM cells; outline: as §1
K562 [3] = assay: Cytotoxicity against human K562 cells at 100 uM within 48 hrs by trypan blue exclusion assay
Outline: (§2)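 Leukemic cells treated with derivatives dissolved in DMSO at […]; DMSO-only cells at the amount used for the top concentration served as vehicle control. Viable cells counted by trypan blue at 24 h intervals until stationary phase.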

CCRF-CEM [4] = assay: Cytotoxicity against human CEM cells at 100 uM within 48 hrs by trypan blue exclusion assay; outline: as §2
K562 [5] = assay: Cytotoxicity against human K562 cells at 250 uM within 48 hrs by trypan blue exclusion assay; outline: as §2
CCRF-CEM [6] = assay: Cytotoxicity against human CEM cells at 250 uM within 48 hrs by trypan blue exclusion assay; outline: as §2
K562 [7] = assay: Induction of apoptosis in human K562 cells assessed as DNA strand breakage at 100 uM after 72 hrs using ethidium bromide staining by agarose gel electrophoresis
K562 [8] = assay: Induction of cell cycle arrest at M phase in human K562 cells assessed as reduction in phosphorylated histone H3 level at 5 uM after 24 hrs by Western blot analysis
K562 [9] = assay: Induction of cell cycle arrest at M phase in human K562 cells assessed as reduction in phosphorylated histone H3 level at 10 uM after 24 hrs by Western blot analysis
K562 [10] = assay: Induction of cell cycle arrest in human K562 cells assessed as reduction in PCNA level at 5 to 10 uM after 24 hrs by Western blot analysis
K562 [11] = assay: Induction of cell cycle arrest at G2/M phase in human K562 cells assessed as down-regulation of cyclin B1 at 5 to 10 uM after 24 hrs by Western blot analysis
K562 [12] = assay: Induction of cell cycle arrest at S phase in human K562 cells assessed as down-regulation of CDK2 at 10 uM after 24 hrs by Western blot analysis
K562 [13] = assay: Induction of p21 activation in human K562 cells at 5 to 10 uM after 24 hrs by Western blot analysis
K562 [14] = assay: Induction of apoptosis in human K562 cells assessed as DNA strand breakage at 10 uM after 72 hrs using ethidium bromide staining by agarose gel electrophoresis
K562 [15] = assay: Induction of apoptosis in human K562 cells assessed as upregulation of BAD protein at 30 uM by SDS-PAGE; settings: TDE = time-dependent effect
Outline: (§3)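 K562 cells treated with […] compound for 12 and 24 h; DMSO-treated cells grown 24 h as vehicle control. Lysates separated by SDS-PAGE, transferred to PVDF, probed with specific primary and secondary antibodies for BAD, BCL2 and PARP.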

K562 [16] = assay: Induction of apoptosis in human K562 cells assessed as down-regulation of BCL2 protein at 30 uM after 12 hrs by SDS-PAGE; outline: as §3
K562 [17] = assay: Induction of apoptosis in human K562 cells assessed as PARP cleavage at 30 uM after 12 hrs by SDS-PAGE; outline: as §3
K562 [18] = assay: Cell cycle arrest in human K562 cells assessed as accumulation at S phase at 1 to 10 uM after 8 to 48 hrs by FACS analysis
Outline: (§4)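 K562 cells treated with […] compound, analysed by FACS for cell cycle distribution; DMSO-treated cells as vehicle control.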

K562 [19] = assay: Cell cycle arrest in human K562 cells assessed as accumulation at G2/M phase at 1 to 10 uM after 8 to 48 hrs by FACS analysis; outline: as §4

Structure (SMILES)	pIC50 (K562 [1])	pIC50 (CCRF-CEM [2])	Activity (K562 [3])	Activity (CCRF-CEM [4])	Activity (K562 [5])	Activity (CCRF-CEM [6])	further results
COC(=O)c1ccc2c(c1)nc(-c1ccc(F)c(N)c1)n2CCc1ccc(OC)cc1	4.11	4.12	–	–	–	–	–
COc1ccc(CCn2c(-c3ccc(F)c([N+](=O)[O-])c3)nc3cc(C(=O)O)ccc32)cc1	3.87	3.88	–	–	–	–	–
COC(=O)c1ccc2c(c1)nc(-c1cccc(Br)c1)n2CCc1ccc(OC)cc1	< 3.60	< 3.60	–	–	–	–	–
COC(=O)c1ccc2c(c1)nc(-c1cccc(OC)c1)n2CCc1ccc(OC)cc1	3.87	3.86	Active	Active	Active	Active	–
COc1ccc(CCn2c(-c3ccc(F)c(N)c3)nc3cc(C(=O)O)ccc32)cc1	3.74	3.74	–	–	–	–	–
COc1ccc(CCn2c(-c3c(F)cccc3F)nc3cc(C(=O)O)ccc32)cc1	4.10	4.07	–	–	–	–	–
COc1ccc(CCn2c(-c3ccc(C(C)(C)C)cc3)nc3cc(C(=O)O)ccc32)cc1	4.40	4.38	–	–	–	–	Activity (K562 [7]): Active
COC(=O)c1ccc2c(c1)nc(-c1ccccc1F)n2CCc1ccc(OC)cc1	4.25	4.26	Active	Active	Active	Active	Activity (K562 [7]): Active
COC(=O)c1ccc2c(c1)nc(-c1ccc(N)cc1)n2CCc1ccc(OC)cc1	3.74	3.76	–	–	–	–	–
COC(=O)c1ccc2c(c1)nc(-c1c(F)cccc1F)n2CCc1ccc(OC)cc1	4.08	4.07	Active	Active	Active	Active	–
COc1ccc(CCn2c(-c3ccc([N+](=O)[O-])cc3)nc3cc(C(=O)O)ccc32)cc1	3.60	3.61	–	–	–	–	–
COC(=O)c1ccc2c(c1)nc(-c1ccc(F)c([N+](=O)[O-])c1)n2CCc1ccc(OC)cc1	5.52	5.40	Active	Active	Active	Active	Activity (K562 [8]): Active; Activity (K562 [9]): Active; Activity (K562 [10]): Active; Activity (K562 [11]): Active; Activity (K562 [12]): Active; Activity (K562 [13]): Active; Activity (K562 [14]): Active; Activity (K562 [15]): tde; Activity (K562 [16]): Active; Activity (K562 [17]): Active; Activity (K562 [18]): Active; Activity (K562 [19]): Active
COc1ccc(CCn2c(-c3ccccc3F)nc3cc(C(=O)O)ccc32)cc1	3.62	3.61	–	–	–	–	–
COc1ccc(CCn2c(-c3ccccc3)nc3cc(C(=O)O)ccc32)cc1	< 3.60	< 3.60	–	–	–	–	–
COc1ccc(CCn2c(-c3cccc(OC)c3)nc3cc(C(=O)O)ccc32)cc1	3.70	3.71	–	–	–	–	–
COC(=O)c1ccc2c(c1)nc(-c1ccc(C(C)(C)C)cc1)n2CCc1ccc(OC)cc1	4.15	4.17	Active	Active	Active	Active	–
COC(=O)c1ccc2c(c1)nc(-c1ccc(Cl)cc1Cl)n2CCc1ccc(OC)cc1	< 3.60	< 3.60	–	–	–	–	–
COc1ccc(CCn2c(-c3ccc(N)cc3)nc3cc(C(=O)O)ccc32)cc1	< 3.60	< 3.60	–	–	–	–	–
COC(=O)c1ccc2c(c1)nc(-c1ccccc1)n2CCc1ccc(OC)cc1	4.19	4.19	Active	Active	Active	Active	–
COc1ccc(CCn2c(-c3cccc(Br)c3)nc3cc(C(=O)O)ccc32)cc1	3.91	3.92	Active	Active	Active	Active	–
COC(=O)c1ccc2c(c1)nc(-c1ccc([N+](=O)[O-])cc1)n2CCc1ccc(OC)cc1	3.92	3.91	–	–	–	–	–
COc1ccc(CCn2c(-c3ccc(Cl)cc3Cl)nc3cc(C(=O)O)ccc32)cc1	3.96	3.99	Active	Active	Active	Active	–
